The results in this text go back to ChEMBL document CHEMBL1126792, “Structure-activity relationships of beta-D-(2S,5R)- and alpha-D-(2S,5S)-1,3-oxathiolanyl nucleosides as potential anti-HIV agents” (J Med Chem, 1993).

Structures are written as SMILES. pEC50, pIC50: −log10 of the molar value. A value given as a limit tells only on which side of the number the result lay.

One assay deals with Vero. The experiment in a line: Inhibition of cell growth in vero cells. It is filed as functional, cell-based. Conditions: Chlorocebus sabaeus. In short, it runs like this: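 Vero cell cytotoxicity assay; IC50 = concentration giving 50% inhibition of cell growth; mean of triplicate values, calculated by the median method.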
In assay [1] the test system is Human immunodeficiency virus 1. The experiment in a line: Concentration required for antiviral activity in PBMC (human peripheral blood mononuclear cells) infected with HIV-1 strain LAV. The class given is functional, organism-based. In short, it runs like this:
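Human PBM cells infected with HIV-1 strain LAV. EC50 is the concentration giving 50% inhibition of virus production, measured as reverse transcriptase (RT) levels in culture supernatant. Values are the mean of triplicates, calculated by the median method.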

The test system of assay [2] is Human immunodeficiency virus 1. The experiment in a line: Inhibition of cell growth against HIV-1 infected PBM (Human peripheral blood mononuclear) cells. It is filed as functional, organism-based. An outline of the steps:
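Growth of human PBM cells measured in cytotoxicity assay; IC50 = concentration giving 50% inhibition of cell growth; mean of triplicate values, calculated by the median method.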

Where [3] appears, read: Human immunodeficiency virus 1, PBMC.

Usually pIC50 stands for the IC50 on a negative log10 scale, so that one unit is a factor of ten. Higher therefore signals a low IC50. Usually pEC50 stands for the negative decadic logarithm of the EC50, by convention in mol/L. A higher pEC50 goes with a low EC50. On to `Cc1cn([C@H]2C[C@H](N=[N+]=[N-])[C@@H](CO)O2)c(=O)[nH]c1=O` [ZIDOVUDINE], for which the pIC50 (with Vero; in assay [2]) was less than 4.00 in each case. Moreover, the negative logarithm of the EC50 (pEC50) in assay [1] (setting [3]) is 8.40.

For the molecule `CNc1ncnc2c1ncn2[C@H]1CS[C@@H](CO)O1`, the pIC50 (in the assay with Vero; in assay [2]) was less than 4.00 each time. Besides, in assay [1] (setting [3]), the negative-log EC50 (pEC50) was 5.96.

For the molecule `Nc1nc(=O)n([C@@H]2CS[C@@H](CO)O2)cc1Cl`, the pIC50 was 4.51 in the assay on Vero and less than 4.00 in assay [2]. Moreover, the pEC50 in assay [1] (setting [3]) was less than 4.00.

Regarding `Nc1nc(=O)n([C@@H]2CS[C@@H](CO)O2)cc1I`, the pIC50 (in the assay on Vero; in assay [2]) was less than 4.00 throughout. This molecule had a negative logarithm of the EC50 (pEC50) in assay [1] (setting [3]) of 6.55.

Consider `O=c1[nH]c(=O)n([C@@H]2CS[C@@H](CO)O2)cc1I`, for which the pIC50 (with Vero; in assay [2]) was less than 4.00 throughout. Further, the pEC50 in assay [1] (setting [3]) was 3.95.

In the case of `Cc1cn([C@H]2CS[C@@H](CO)O2)c(=O)[nH]c1=O`, the pIC50 (with Vero; in assay [2]) was less than 4.00 throughout. The molecule further showed a negative-log EC50 (pEC50) in assay [1] (setting [3]) of 4.94.

For `Nc1nc(O)c2ncn([C@@H]3CS[C@@H](CO)O3)c2n1`, the negative logarithm of the IC50 (pIC50) with Vero is 4.20; in assay [2], less than 4.00. The same molecule gave a pEC50 in assay [1] (setting [3]) of 5.12.

Consider `OC[C@H]1O[C@@H](n2cnc3c(O)ncnc32)CS1`, for which the negative-log IC50 (pIC50) (in the assay with Vero; in assay [2]) was less than 4.00 in each case. In assay [1] (setting [3]), this molecule had a pEC50 of 7.30.

As for `Cc1cn([C@@H]2CS[C@@H](CO)O2)c(=O)nc1N`, the negative-log IC50 (pIC50) (in the assay with Vero; in assay [2]) was less than 4.00 throughout. In addition, the pEC50 in assay [1] (setting [3]) is less than 4.00.

`Nc1nc(=O)n([C@@H]2CS[C@@H](CO)O2)cc1Br`: the pIC50 (with Vero; in assay [2]) was less than 4.00 in each case. This molecule showed a negative-log EC50 (pEC50) in assay [1] (setting [3]) of less than 4.00.

For `O=c1[nH]c(=O)n([C@H]2CS[C@@H](CO)O2)cc1I`, the negative-log IC50 (pIC50) (with Vero; in assay [2]) was less than 4.00 each time. Further, in assay [1] (setting [3]), the pEC50 is 4.53.

`Nc1nc(=O)n([C@H]2CS[C@@H](CO)O2)cc1Cl`: the negative logarithm of the IC50 (pIC50) (in the assay on Vero; in assay [2]) was less than 4.00 in each case. Besides, in assay [1] (setting [3]), the pEC50 was 6.55.

Regarding `Nc1nc(=O)n([C@H]2CS[C@@H](CO)O2)cc1F`, the negative logarithm of the IC50 (pIC50) (with Vero; in assay [2]) was less than 4.00 in each case. Besides, the pEC50 in assay [1] (setting [3]) was 6.42.

For the molecule `O=c1[nH]c(=O)n([C@@H]2CS[C@@H](CO)O2)cc1Br`, the pIC50 (in the assay on Vero; in assay [2]) was less than 4.00 in each case. In addition, the negative-log EC50 (pEC50) in assay [1] (setting [3]) is less than 4.00.

As to `Cc1cn([C@H]2CS[C@@H](CO)O2)c(=O)nc1N`, the negative-log IC50 (pIC50) (in the assay with Vero; in assay [2]) was less than 4.00 each time. Besides, in assay [1] (setting [3]), the pEC50 is 6.76.

Turning to `Nc1nc(F)nc2c1ncn2[C@H]1CS[C@@H](CO)O1`, the pIC50 in the assay on Vero was 5.25; in assay [2], less than 4.00. Also, the negative logarithm of the EC50 (pEC50) in assay [1] (setting [3]) was 5.55.

Take `O=c1[nH]c(=O)n([C@H]2CS[C@@H](CO)O2)cc1Cl`: the pIC50 (with Vero; in assay [2]) was less than 4.00 in each case. In assay [1] (setting [3]), this molecule showed a negative logarithm of the EC50 (pEC50) of 4.52.

In the case of `OC[C@H]1O[C@H](n2cnc3c(Cl)ncnc32)CS1`, the results for the negative logarithm of the IC50 (pIC50) (in the assay with Vero; in assay [2]) were 4.06 and less than 4.00, respectively. Besides, the pEC50 in assay [1] (setting [3]) is 5.57.

With `Nc1nc(O)c2ncn([C@H]3CS[C@@H](CO)O3)c2n1`, the negative logarithm of the IC50 (pIC50) (in the assay on Vero; in assay [2]) was less than 4.00 each time. This molecule also gave a pEC50 in assay [1] (setting [3]) of 6.08.

Turning to `OC[C@H]1O[C@H](n2cnc3c(O)ncnc32)CS1`, the pIC50 (in the assay on Vero; in assay [2]) was less than 4.00 in each case. For the same molecule, in assay [1] (setting [3]), the negative-log EC50 (pEC50) is less than 4.00.

`Nc1ccn([C@@H]2CS[C@@H](CO)O2)c(=O)n1`: the pIC50 (in the assay with Vero; in assay [2]) was less than 4.00 throughout. Besides, in assay [1] (setting [3]), the pEC50 is less than 4.00.

`O=c1[nH]c(=O)n([C@H]2CS[C@@H](CO)O2)cc1F`: the negative-log IC50 (pIC50) (in the assay on Vero; in assay [2]) was less than 4.00 in each case. The molecule also had a pEC50 in assay [1] (setting [3]) of 5.20.

On to `OC[C@H]1O[C@@H](n2cnc3c(Cl)ncnc32)CS1`, for which the negative-log IC50 (pIC50) in the assay on Vero was 4.33; in assay [2], less than 4.00. In addition, the pEC50 in assay [1] (setting [3]) is 6.32.

With `Nc1nc(F)nc2c1ncn2[C@@H]1CS[C@@H](CO)O1`, the pIC50 with Vero was 4.34; in assay [2], less than 4.00. The pEC50 in assay [1] (setting [3]) is 4.21.

For the molecule `O=c1[nH]c(=O)n([C@H]2CS[C@@H](CO)O2)cc1Br`, the pIC50 (in the assay with Vero; in assay [2]) was less than 4.00 in each case. This molecule also had a negative logarithm of the EC50 (pEC50) in assay [1] (setting [3]) of less than 4.00.

For the molecule `Nc1ncnc2c1ncn2[C@H]1CS[C@@H](CO)O1`, the pIC50 (with Vero; in assay [2]) was less than 4.00 throughout. This molecule showed a negative logarithm of the EC50 (pEC50) in assay [1] (setting [3]) of 6.55.

On to `Cc1cn([C@@H]2CS[C@@H](CO)O2)c(=O)[nH]c1=O`, for which the pIC50 (in the assay with Vero; in assay [2]) was less than 4.00 each time. The same molecule had a pEC50 in assay [1] (setting [3]) of less than 4.00.

`Nc1ncnc2c1ncn2[C@@H]1CS[C@@H](CO)O1`: the negative logarithm of the IC50 (pIC50) (in the assay on Vero; in assay [2]) was less than 4.00 throughout. The same molecule gave a negative-log EC50 (pEC50) in assay [1] (setting [3]) of 4.92.

As for `Nc1nc(=O)n([C@H]2CS[C@@H](CO)O2)cc1I`, the pIC50 (in the assay on Vero; in assay [2]) was less than 4.00 in each case. The pEC50 in assay [1] (setting [3]) is 5.72.

With `Nc1nc2c(ncn2[C@H]2CO[C@@H](CO)O2)c(=O)[nH]1`, the pEC50 in assay [1] (setting [3]) is 7.52.

`Nc1ccn([C@H]2CO[C@@H](CO)O2)c(=O)n1` had a negative logarithm of the EC50 (pEC50) in assay [1] (setting [3]) of 7.80.

In the case of `Nc1ccn([C@@H]2CS[C@H](CO)O2)c(=O)n1` [LAMIVUDINE], the negative-log IC50 (pIC50) (in the assay with Vero; in assay [2]) was less than 4.00 each time. Moreover, the pEC50 in assay [1] (pbmc) is 8.74.

Take `Nc1nc(=O)n([C@@H]2CS[C@@H](CO)O2)cc1F`: the negative-log IC50 (pIC50) (in the assay with Vero; in assay [2]) was less than 4.00 throughout. The same molecule had a negative-log EC50 (pEC50) in assay [1] (setting [3]) of 4.11.

As to `CNc1ncnc2c1ncn2[C@@H]1CS[C@@H](CO)O1`, the pIC50 (in the assay with Vero; in assay [2]) was less than 4.00 throughout. The molecule further gave a pEC50 in assay [1] (setting [3]) of 4.93.

Regarding `Nc1nc(Cl)c2ncn([C@H]3CS[C@@H](CO)O3)c2n1` (racemic), the negative logarithm of the IC50 (pIC50) (in the assay on Vero; in assay [2]) was less than 4.00 each time. Further, the pEC50 in assay [1] (setting [3]) was 6.28.

Take `Nc1nc(=O)n([C@H]2CS[C@@H](CO)O2)cc1Br`: the negative logarithm of the IC50 (pIC50) (in the assay on Vero; in assay [2]) was less than 4.00 each time. The same molecule had a pEC50 in assay [1] (setting [3]) of 7.92.

For `Nc1nc(Cl)c2ncn([C@@H]3CS[C@@H](CO)O3)c2n1`, the pIC50 (with Vero; in assay [2]) was less than 4.00 each time. The molecule further gave a pEC50 in assay [1] (setting [3]) of 5.25.

As to `O=c1ccn([C@H]2CS[C@@H](CO)O2)c(=O)[nH]1`, the pIC50 (with Vero; in assay [2]) was less than 4.00 throughout. The pEC50 in assay [1] (setting [3]) is 4.02.

Turning to `O=c1[nH]c(=O)n([C@@H]2CS[C@@H](CO)O2)cc1Cl`, the negative logarithm of the IC50 (pIC50) (with Vero; in assay [2]) was less than 4.00 throughout. In assay [1] (setting [3]), this molecule showed a negative-log EC50 (pEC50) of less than 4.00.
